Reference: ChEMBL document CHEMBL4118248, “Small Molecule Proprotein Convertase Subtilisin/Kexin Type 9 (PCSK9) Inhibitors: Hit to Lead Optimization of Systemic Agents” (J Med Chem, 2018)
pIC50, pKi: −log10 of the molar value. Calls of active or inactive are those of the source. No cut-off for these calls is given here.

How the values were obtained:
Rattus norvegicus [1] = test: Toxicity in Crl:CD(SD) rat assessed as single cell necrosis in crypt cells in ileum at 50 mg/kg/day, po daily via gavage for 14 days measured on day 15 post last dose; format: organism-based; conditions: in vivo, 336 h
[2] = Lipophilicity, log D of the compound by shake flask method; format: physicochemical; conditions: octanol/water
Summary of the method: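 LogD measured by the shake-flask method.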

[3] = Fraction unbound in rat plasma; format: ADME, cell-free
Summary of the method: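 Unbound fraction measured in rat plasma.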

80S Ribosome [4] = test: Binding affinity of [3H]PF-06446846 to human 80S ribosome
80S Ribosome [5] = test: Binding affinity to 80S ribosome in human HuH7 cells assessed as inhibition of PCSK9 mRNA translation after overnight incubation by ELISA; format: cell-based; conditions: huh-7
Summary of the method: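 Huh7 cells kept in high-glucose DMEM, 10% BSA-free FBS, 2 mM L-glutamine, pen/strep at 37 °C, 5% CO2. Plated 7,500/well with compound or vehicle and incubated overnight (16-20 h). Secreted PCSK9 in the medium read by AlphaLISA: two antibodies to different mature-PCSK9 epitopes, biotinylated antibody 3 nM final, acceptor beads 10 µg/mL, 0.5 h rt; streptavidin donor beads 40 µg/mL, 1 h rt.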

[6] = target: T1, Voltage-gated inwardly rectifying potassium channel KCNH2 (Homo sapiens, UniProt Q12809); test: Inhibition of human ERG by patch clamp method
[7] = Cytotoxicity against human CD34-positive hematopoietic progenitor cells assessed as reduction in cell viability after 72 hrs by CellTiter-Glo assay; format: cell-based
Rattus norvegicus [8] = test: Toxicity in Crl:CD(SD) rat at 50 mg/kg/day, po daily via gavage for 14 days measured on day 15 post last dose; format: organism-based; conditions: in vivo, 336 h
Summary of the method: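 Male rats, 5 per group, given vehicle or test compound at 50 mg/kg by daily oral gavage for 14 days. Mortality, clinical signs and hematology were monitored throughout. Toxicokinetics were sampled at 1, 3, 6 and 24 h post-dose on day 14. Necropsy was on day 15, with microscopic evaluation of bone marrow, ileum, duodenum, jejunum and liver.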

[9] = Intrinsic clearance in rat liver microsomes; format: ADME, microsome; conditions: read-out: CLH
Rattus norvegicus [10] = test: Toxicity in Crl:CD(SD) rat assessed as discolored/mottled liver at 50 mg/kg/day, po daily via gavage for 14 days measured on day 15 post last dose; format: organism-based; conditions: in vivo, 336 h
Summary of the method: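 Male rats, 5 per group, given vehicle or compound at 50 mg/kg/day by oral gavage for 14 days. Mortality, clinical signs and hematology monitored throughout. Necropsy on day 15 with microscopy of bone marrow, ileum, duodenum, jejunum and liver. Toxicokinetics at 1, 3, 6 and 24 h post-dose on day 14.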

CYP2D6 = CYP2D6 (Homo sapiens, UniProt P10635); test: Inhibition of CYP2D6 (unknown origin) at 3 uM relative to control; format: ADME
Summary of the method: (§1)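 Inhibition of CYP1A2, 2D6, 2C9 and 3A4 reported as IC50, or as percent inhibition at 3 µM.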

Ribosome [11] = test: Binding affinity to 80S ribosome in rat IEC-6 cells assessed as induction of changes in Ndc80 nascent chain expression at 4 uM by ribosome profiling method; format: cell-based
Summary of the method: (§2)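 Rat IEC-6 cells exposed 1 h to 4 µM compound or vehicle, followed by ribosome profiling. Cumulative read fractions along annotated protein regions compared with vehicle. RPKM taken from reads 3' of the Dmax position when the Dmax Z-score is >2.0, otherwise 3' of codon 50.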

[12] = target: T1, Voltage-gated inwardly rectifying potassium channel KCNH2; test: Inhibition of dofetilide binding to human ERG by fluorescence polarization assay
[13] = Apparent permeability in RRCK cells; format: ADME, cell-based, Canis lupus familiaris, MDCKII-LE; conditions: dog, MDCK
Summary of the method: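 Passive permeability measured in RRCK cells, a modified Madin-Darby canine kidney line; Papp reported in 10^-6 cm/s.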

[14] = Total Cmax in Crl:CD(SD) rat at 50 mg/kg/day, po daily via gavage for 14 days measured on day 14 post last dose up to 24 hrs; format: ADME, organism-based; parameters: dose 50 mg/kg/day, route oral; conditions: in vivo
Rattus norvegicus [15] = test: Toxicity in Crl:CD(SD) rat assessed as mortality at >= 150 mg/kg/day, po daily via gavage for 14 days measured on day 15 post last dose; format: organism-based; conditions: in vivo, 336 h
[16] = Total plasma concentration in Crl:CD(SD) rat at 50 mg/kg/day, po daily via gavage for 14 days measured on day 14 post last dose up to 24 hrs; format: ADME, organism-based; conditions: in vivo
[17] = Selectivity index, ratio of IC50 for cytotoxicity against rat bone marrow cells to IC50 for 80S ribosome in human HuH7 cells harboring pCMV-truncated human PCSK9 (1 to 152 residues)-proLuc; format: toxicity, cell-based; conditions: read-out: Ratio IC50
[18] = Intrinsic clearance in human liver microsomes; format: ADME, microsome; conditions: read-out: CLH
Mus musculus = test: Inhibition of PCSK9 secretion in plasma of humanized PCSK9 C57BL6J mouse assessed as free plasma concentration required to show effect at 30 to 100 mg/kg, po via gavage measured up to 24 hrs by ELISA; format: functional
Summary of the method: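 Humanized PCSK9 mice given a single oral dose of 30 or 100 mg/kg, with vehicle group. Plasma PCSK9 followed over 0-24 h and normalized to t = 0. Free effective concentration derived from the whole time course with an indirect-effect PK/PD model.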

CYP2C9 = CYP2C9 (Homo sapiens, UniProt P11712); test: Inhibition of CYP2C9 (unknown origin) at 3 uM relative to control; format: ADME; summary of the method: as §1
CYP3A4 = CYP3A4 (Homo sapiens, UniProt P08684); test: Inhibition of CYP3A4 (unknown origin) at 3 uM relative to control; format: ADME; summary of the method: as §1
IEC-6 = test: Cytotoxicity against rat IEC-6 cells assessed as reduction in cell viability after 3 days by CellTiter-Glo assay; format: cell-based; conditions: IEC-6, 72 h
Summary of the method: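 Rat intestinal epithelial IEC-6 cells; viability read by CellTiter-Glo ATP luminescence.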

Rattus norvegicus [19] = test: Toxicity in Crl:CD(SD) rat assessed as mortality at 500 mg/kg/day, po daily via gavage for 14 days; format: organism-based; conditions: in vivo, 336 h
Summary of the method: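 Rats dosed orally at 50, 150 and 500 mg/kg/day for 14 days; crypt epithelium of duodenum/jejunum examined histologically and mortality recorded.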

Rattus norvegicus [20] = test: Toxicity in Crl:CD(SD) rat at 50 mg/kg/day, po daily via gavage for 14 days; format: organism-based; conditions: in vivo, 336 h
[21] = Permeability from apical to basolateral side in MDCK cells harboring MDR1; format: ADME, cell-based, Canis lupus familiaris; conditions: dog, read-out: permeability
Summary of the method: (§3)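 Bidirectional permeability across MDR1-transfected MDCK monolayers, apical-to-basolateral and basolateral-to-apical; Papp reported in 10^-6 cm/s.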

[22] = Permeability from basolateral to apical side in MDCK cells harboring MDR1; format: ADME, cell-based, Canis lupus familiaris; conditions: dog, read-out: permeability; summary of the method: as §3
CYP1A2 = target: T2, CYP1A2 (Homo sapiens, UniProt P05177); test: Inhibition of CYP1A2 (unknown origin) at 3 uM relative to control; format: ADME; summary of the method: as §1
T2 sequence (P05177 whole entry): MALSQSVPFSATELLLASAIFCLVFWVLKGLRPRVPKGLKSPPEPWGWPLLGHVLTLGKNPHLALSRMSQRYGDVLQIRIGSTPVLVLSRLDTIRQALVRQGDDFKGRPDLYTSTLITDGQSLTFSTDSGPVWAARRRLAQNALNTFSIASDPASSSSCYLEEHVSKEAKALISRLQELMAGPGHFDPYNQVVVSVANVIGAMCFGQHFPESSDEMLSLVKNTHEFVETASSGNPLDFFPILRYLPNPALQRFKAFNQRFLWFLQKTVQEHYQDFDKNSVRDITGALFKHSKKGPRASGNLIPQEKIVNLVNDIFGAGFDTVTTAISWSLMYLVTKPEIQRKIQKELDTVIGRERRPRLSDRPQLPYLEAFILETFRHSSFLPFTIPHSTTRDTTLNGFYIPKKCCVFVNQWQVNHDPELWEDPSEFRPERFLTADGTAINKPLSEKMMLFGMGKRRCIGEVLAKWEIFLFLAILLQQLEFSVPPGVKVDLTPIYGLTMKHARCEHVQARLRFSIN

Ribosome [23] = test: Binding affinity to 80S ribosome in rat IEC-6 cells assessed as induction of changes in Cox15 nascent chain expression at 4 uM by ribosome profiling method; format: cell-based; summary of the method: as §2
80S Ribosome [24] = test: Binding affinity to 80S ribosome in human HuH7 cells harboring pCMV-truncated human PCSK9 (1 to 152 residues)-proLuc assessed as inhibition of PCSK9 mRNA translation after overnight incubation by luciferase reporter gene assay; format: cell-based; conditions: huh-7
Summary of the method: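 Huh7 cells stably carry human PCSK9 prodomain (aa 1-152) fused to firefly luciferase (aa 2-550) in pcDNA3.1, kept under 900 µg/mL Geneticin. Plated 10,000/well in phenol red-free DMEM/10% FBS and left 4 h, then compound added (top final 20 µM, 0.5% DMSO). Incubated overnight at 37 °C, luminescence read with SteadyGlo.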

Bone marrow cell = test: Cytotoxicity against rat bone marrow cells assessed as reduction in cell viability after 72 hrs by CellTiter-Glo assay; format: cell-based

T1 sequence (Q12809 whole entry): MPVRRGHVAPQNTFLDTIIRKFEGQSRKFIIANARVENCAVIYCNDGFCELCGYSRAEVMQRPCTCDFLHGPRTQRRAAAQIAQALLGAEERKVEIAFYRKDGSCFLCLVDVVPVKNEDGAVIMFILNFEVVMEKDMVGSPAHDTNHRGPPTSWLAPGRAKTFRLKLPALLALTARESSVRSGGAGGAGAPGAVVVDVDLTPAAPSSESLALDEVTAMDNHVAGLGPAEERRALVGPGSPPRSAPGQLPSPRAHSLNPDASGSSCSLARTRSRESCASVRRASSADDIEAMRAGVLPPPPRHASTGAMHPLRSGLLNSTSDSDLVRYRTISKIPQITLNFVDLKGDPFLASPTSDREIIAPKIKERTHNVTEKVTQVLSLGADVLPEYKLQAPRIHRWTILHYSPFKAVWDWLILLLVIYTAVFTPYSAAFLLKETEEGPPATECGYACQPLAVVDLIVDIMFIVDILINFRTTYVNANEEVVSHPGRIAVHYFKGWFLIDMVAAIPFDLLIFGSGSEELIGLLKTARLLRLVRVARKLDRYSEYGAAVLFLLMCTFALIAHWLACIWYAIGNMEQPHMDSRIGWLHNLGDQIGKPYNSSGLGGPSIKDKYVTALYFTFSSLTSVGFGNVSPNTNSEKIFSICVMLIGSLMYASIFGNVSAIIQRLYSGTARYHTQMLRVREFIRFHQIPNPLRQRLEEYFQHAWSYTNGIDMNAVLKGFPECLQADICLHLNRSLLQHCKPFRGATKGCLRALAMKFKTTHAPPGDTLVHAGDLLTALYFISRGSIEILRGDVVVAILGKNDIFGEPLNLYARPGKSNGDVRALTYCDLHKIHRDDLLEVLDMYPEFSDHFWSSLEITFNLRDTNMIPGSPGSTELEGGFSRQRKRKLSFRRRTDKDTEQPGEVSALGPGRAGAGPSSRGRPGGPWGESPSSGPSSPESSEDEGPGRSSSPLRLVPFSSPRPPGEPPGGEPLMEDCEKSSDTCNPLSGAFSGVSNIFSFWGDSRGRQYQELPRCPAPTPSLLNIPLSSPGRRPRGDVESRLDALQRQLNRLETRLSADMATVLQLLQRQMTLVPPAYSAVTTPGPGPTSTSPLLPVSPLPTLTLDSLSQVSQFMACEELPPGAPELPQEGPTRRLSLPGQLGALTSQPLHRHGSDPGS
CYP2C9, sequence (P11712 whole entry): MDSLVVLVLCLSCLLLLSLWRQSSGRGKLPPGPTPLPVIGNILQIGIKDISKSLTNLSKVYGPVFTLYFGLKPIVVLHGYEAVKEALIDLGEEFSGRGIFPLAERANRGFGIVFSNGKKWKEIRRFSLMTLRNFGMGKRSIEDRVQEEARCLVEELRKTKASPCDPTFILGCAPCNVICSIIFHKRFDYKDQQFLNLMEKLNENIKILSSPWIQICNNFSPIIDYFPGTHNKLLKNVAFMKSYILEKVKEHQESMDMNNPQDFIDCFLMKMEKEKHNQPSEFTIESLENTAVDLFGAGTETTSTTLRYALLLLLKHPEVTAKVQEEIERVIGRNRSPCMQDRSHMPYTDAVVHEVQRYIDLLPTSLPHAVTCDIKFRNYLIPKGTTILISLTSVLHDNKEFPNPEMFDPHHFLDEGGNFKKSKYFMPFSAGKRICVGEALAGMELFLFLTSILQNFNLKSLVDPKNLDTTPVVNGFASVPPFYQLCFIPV
CYP3A4, sequence (P08684 whole entry): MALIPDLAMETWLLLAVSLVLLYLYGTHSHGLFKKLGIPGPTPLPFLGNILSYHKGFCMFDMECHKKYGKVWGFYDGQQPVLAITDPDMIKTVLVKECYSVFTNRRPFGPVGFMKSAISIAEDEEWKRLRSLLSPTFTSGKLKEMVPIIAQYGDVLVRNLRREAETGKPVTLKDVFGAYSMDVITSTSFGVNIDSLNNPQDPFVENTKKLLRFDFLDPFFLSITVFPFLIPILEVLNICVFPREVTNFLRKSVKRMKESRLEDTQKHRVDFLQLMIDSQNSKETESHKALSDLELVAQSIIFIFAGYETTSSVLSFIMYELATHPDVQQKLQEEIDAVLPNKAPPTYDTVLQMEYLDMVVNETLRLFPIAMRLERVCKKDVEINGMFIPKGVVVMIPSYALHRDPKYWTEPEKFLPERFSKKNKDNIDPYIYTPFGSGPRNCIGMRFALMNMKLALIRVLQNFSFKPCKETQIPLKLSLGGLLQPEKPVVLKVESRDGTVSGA
CYP2D6, sequence (P10635 whole entry): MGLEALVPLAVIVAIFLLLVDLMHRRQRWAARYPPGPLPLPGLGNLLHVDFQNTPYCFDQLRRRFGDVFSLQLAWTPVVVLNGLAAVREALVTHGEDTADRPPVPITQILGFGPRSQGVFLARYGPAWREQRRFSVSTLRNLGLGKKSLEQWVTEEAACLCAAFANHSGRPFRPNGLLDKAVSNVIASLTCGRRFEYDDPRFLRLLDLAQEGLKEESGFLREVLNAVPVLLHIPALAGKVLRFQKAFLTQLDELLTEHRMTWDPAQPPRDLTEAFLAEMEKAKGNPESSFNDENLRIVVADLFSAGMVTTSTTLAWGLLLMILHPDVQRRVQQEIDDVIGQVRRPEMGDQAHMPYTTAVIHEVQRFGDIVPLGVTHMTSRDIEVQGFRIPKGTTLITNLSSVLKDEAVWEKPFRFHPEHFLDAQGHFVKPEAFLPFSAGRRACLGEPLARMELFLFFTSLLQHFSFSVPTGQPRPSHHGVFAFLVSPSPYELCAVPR

With `Cc1cnc2c(c1)nnn2-c1ccc(C(=O)N(c2ncccc2Cl)[C@@H]2CCCNC2)nc1` the Activity (Rattus norvegicus [1]) was “Non-Toxic”, the logD [2] was 0.7 and the fraction unbound [3] was 0.24. For the same molecule, the pKi (80S Ribosome [4]) was 4.20, the pIC50 (80S Ribosome [5]) was 5.86 and the pIC50 [6] was 5.44. For the same molecule, the pIC50 [7] was less than 4.70, the Activity (Rattus norvegicus [8]) was “Non-Toxic” and the microsomal CLint [9] was 15.1 µL/min/mg. For the same molecule, the Activity (Rattus norvegicus [10]) was “Toxic”, the inhibition at 3 µM (CYP2D6) was less than 13% and the Activity (Ribosome [11]) was “Active”. The pKi [12] was 5.23, the Papp [13] was 6.2 ×10⁻⁶ cm/s and the Cmax [14] was 9660 ng/mL. The Activity (Rattus norvegicus [15]) was “Toxic”, the concentration [16] was 15.9 µM and the selectivity ratio [17] was greater than 30. For the same molecule, the microsomal CLint [18] was 9.3 µL/min/mg, the “Cp(f)” value (Mus musculus) was 175 nM and the inhibition at 3 µM (CYP2C9) was less than 13%. For the same molecule, the inhibition at 3 µM (CYP3A4) was less than 13%, the pIC50 (IEC-6) was less than 4.70 and the Activity (Rattus norvegicus [19]) was “Toxic”. It also gave an NOAEL (Rattus norvegicus [20]) of 4.231 µM, a Papp A→B [21] of 1.3 ×10⁻⁶ cm/s and a Papp B→A [22] of 19.9 ×10⁻⁶ cm/s. For the same molecule, the inhibition at 3 µM (CYP1A2) was less than 13%, the Activity (Ribosome [23]) was “Active” and the pIC50 (80S Ribosome [24]) was 6.07. It also gave a pIC50 (Bone marrow cell) of 4.19 to 4.70.
